# ChEMBL document CHEMBL4330127, “Discovery of Novel Pyruvate Dehydrogenase Kinase 4 Inhibitors for Potential Oral Treatment of Metabolic Diseases” (J Med Chem, 2019)
# Active and inactive are the calls of the source. The rule behind the calls is not given here.
# What was measured:
# Mus musculus = assay: Antiallergic activity in mouse model of IgE/antigen-stimulated passive cutaneous anaphylaxis assessed as Evans blue exudation at 50 mg/kg, ip administered as single dose for 1 hr treated at 24 hrs post anti-DNP IgE treatment followed by DNP-HSA/Evans blue addition and measured after 1 hr (reference value: 149 +/- 16.9 ug/ml); assay type: functional
# RKO = assay: Cell cycle arrest in human RKO cells assessed as accumulation at sub-G1 phase at 50 uM after 24 hrs propidium iodide staining based flow cytometry (reference value: 17.6%); assay type: functional
# HCT-116 [1] = assay: Induction of apoptosis in human HCT116 cells assessed as increase in cleaved-PARP expression at 10 to 50 uM after 24 hrs by Western blot analysis; assay type: functional, cell-based
# Method in brief: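 HCT116 and RKO cells given a range of compound doses for 24 h; lysates probed by Western blot for apoptosis-related proteins (p53, BAX, BCLxL).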
# HCT-116 [2] = assay: Antiproliferative activity against human HCT116 cells up to 50 uM up to 72 hrs by CCK8 assay; assay type: functional, cell-based
# Method in brief: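 HCT116 and RKO cells were treated with compound alone or with oxaliplatin and grown for 0–72 h. Viability was read by CCK-8 colorimetry at 450 nm.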
# [3] = AUC (0 to infinity) in rat at 10 mg/kg, po; assay type: ADME, organism-based; parameters: dose 10 mg/kg, route oral, time infinity; details: in vivo
# Method in brief: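 Male rats given a single dose, 5 mg/kg intravenously or 10 mg/kg orally. Plasma PK parameters were reported as mean ± SD: AUCt, AUC∞, Cmax, Tmax, T1/2, CL, Vss and oral bioavailability F.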
# HCT-116 [4] = assay: Cell cycle arrest in human HCT116 cells assessed as accumulation at sub-G1 phase at 50 uM after 24 hrs propidium iodide staining based flow cytometry (reference value: 17.8%); assay type: functional
# Method in brief: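 HCT116 and RKO cells were treated with compound alone or with oxaliplatin for 24 h before harvest. Cells were stained with propidium iodide, and DNA content was analysed by flow cytometry. Cell-cycle phase populations, including sub-G1, are given as percentages.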
compound,measurement,setting,value
Cl.O=C1c2ccccc2C(=O)c2c1cccc2-c1cnn(C2CCNCC2)c1,Activity,Mus musculus,49.9 µg/mL
same,Activity,RKO,91.1%
same,Activity,HCT-116 [1],Active
same,Activity,HCT-116 [2],Active
same,AUC(0-inf),[3],18500 ng·h/mL
same,Activity,HCT-116 [4],78.2%
